Reference: ChEMBL document CHEMBL5058577, “EUbOPEN Chemogenomics Library 2 (Multiplex)” (2022)

Tested on: Fibroblast
Experiment: Multiplex assay against human fibroblast
Format: toxicity, cell-based
In short: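 Live cells carried four stains from seeding: Hoechst33342, BioTracker Green Microtubule Cytoskeleton Dye, MitoTracker Red and Annexin V Alexa Fluor 680. They were imaged on a CQ1 microscope at 37°C and 5% CO2 after compound addition. Using CellPathfinder machine-learning gating, cells were split into Hoechst high-intensity objects or normal cells, normal cells into healthy, pyknosed or fragmented nuclei, and pyknosed cells into mitotic or apoptotic; tubulin, mitochondrial-mass and membrane-permeability phenotypes are per cents of healthy-nucleus cells.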

[1] = 12 h, 1 µM, compound concentration 1 uM, replicate 1
[2] = 12 h, 1 µM, compound concentration 1 uM, replicate 2
[3] = 12 h, 10 µM, compound concentration 10 uM, replicate 1
[4] = 12 h, 10 µM, compound concentration 10 uM, replicate 2
[5] = 24 h, 1 µM, compound concentration 1 uM, replicate 1
[6] = 24 h, 1 µM, compound concentration 1 uM, replicate 2
[7] = 24 h, 10 µM, compound concentration 10 uM, replicate 1
[8] = 24 h, 10 µM, compound concentration 10 uM, replicate 2
[9] = 48 h, 1 µM, compound concentration 1 uM, replicate 1
[10] = 48 h, 1 µM, compound concentration 1 uM, replicate 2
[11] = 48 h, 10 µM, compound concentration 10 uM, replicate 1
[12] = 48 h, 10 µM, compound concentration 10 uM, replicate 2

Compound: CC(C)(C)c1cc(NC(=O)Nc2ccc(-c3cn4c(n3)sc3cc(OCCN5CCOCC5)ccc34)cc2)no1 [QUIZARTINIB]
- Population Apoptotic (%) [1]: 42%
- Population Fragmented Nuclei (%) [1]: 16%
- Population Healthy Nuclei (%) [1]: 65%
- Population Hoechst High Intensity Objects (%) [1]: 2%
- Population Membrane Permeable-Phenotype (%) [1]: 0%
- Population Mitochondria Different-Phenotype (%) [1]: 7%
- Population Mitotic Cells (%) [1]: 57%
- Population Normal (%) [1]: 97%
- Population Pyknosed Nuclei (%) [1]: 17%
- Population Tubulin-Different-Phenotype (%) [1]: 31%
- Total Cell Count [1]: 150
- Population Apoptotic (%) [2]: 41%
- Population Fragmented Nuclei (%) [2]: 24%
- Population Healthy Nuclei (%) [2]: 52%
- Population Membrane Permeable-Phenotype (%) [2]: 1%
- Population Mitochondria Different-Phenotype (%) [2]: 5%
- Population Mitotic Cells (%) [2]: 58%
- Population Pyknosed Nuclei (%) [2]: 23%
- Population Tubulin-Different-Phenotype (%) [2]: 41%
- Total Cell Count [2]: 137
- Population Apoptotic (%) [3]: 43%
- Population Fragmented Nuclei (%) [3]: 34%
- Population Healthy Nuclei (%) [3]: 56%
- Population Hoechst High Intensity Objects (%) [3]: 3%
- Population Membrane Permeable-Phenotype (%) [3]: 0%
- Population Mitochondria Different-Phenotype (%) [3]: 10%
- Population Mitotic Cells (%) [3]: 56%
- Population Normal (%) [3]: 96%
- Population Pyknosed Nuclei (%) [3]: 8%
- Population Tubulin-Different-Phenotype (%) [3]: 75%
- Total Cell Count [3]: 190
- Population Apoptotic (%) [4]: 48%
- Population Fragmented Nuclei (%) [4]: 35%
- Population Healthy Nuclei (%) [4]: 45%
- Population Hoechst High Intensity Objects (%) [4]: 5%
- Population Membrane Permeable-Phenotype (%) [4]: 5%
- Population Mitochondria Different-Phenotype (%) [4]: 5%
- Population Mitotic Cells (%) [4]: 51%
- Population Normal (%) [4]: 94%
- Population Pyknosed Nuclei (%) [4]: 18%
- Population Tubulin-Different-Phenotype (%) [4]: 70%
- Total Cell Count [4]: 162
- Population Apoptotic (%) [5]: 58%
- Population Fragmented Nuclei (%) [5]: 14%
- Population Healthy Nuclei (%) [5]: 72%
- Population Hoechst High Intensity Objects (%) [5]: 1%
- Population Membrane Permeable-Phenotype (%) [5]: 0%
- Population Mitochondria Different-Phenotype (%) [5]: 6%
- Population Mitotic Cells (%) [5]: 41%
- Population Normal (%) [5]: 98%
- Population Pyknosed Nuclei (%) [5]: 12%
- Population Tubulin-Different-Phenotype (%) [5]: 32%
- Total Cell Count [5]: 137
- Population Apoptotic (%) [6]: 42%
- Population Fragmented Nuclei (%) [6]: 25%
- Population Healthy Nuclei (%) [6]: 61%
- Population Hoechst High Intensity Objects (%) [6]: 3%
- Population Membrane Permeable-Phenotype (%) [6]: 2%
- Population Mitotic Cells (%) [6]: 57%
- Population Normal (%) [6]: 96%
- Population Pyknosed Nuclei (%) [6]: 13%
- Population Tubulin-Different-Phenotype (%) [6]: 44%
- Total Cell Count [6]: 152
- Population Apoptotic (%) [7]: 75%
- Population Fragmented Nuclei (%) [7]: 33%
- Population Healthy Nuclei (%) [7]: 57%
- Population Hoechst High Intensity Objects (%) [7]: 1%
- Population Membrane Permeable-Phenotype (%) [7]: 0%
- Population Mitochondria Different-Phenotype (%) [7]: 21%
- Population Mitotic Cells (%) [7]: 25%
- Population Normal (%) [7]: 98%
- Population Pyknosed Nuclei (%) [7]: 8%
- Population Tubulin-Different-Phenotype (%) [7]: 71%
- Total Cell Count [7]: 190
- Population Apoptotic (%) [8]: 39%
- Population Fragmented Nuclei (%) [8]: 40%
- Population Healthy Nuclei (%) [8]: 46%
- Population Hoechst High Intensity Objects (%) [8]: 4%
- Population Membrane Permeable-Phenotype (%) [8]: 1%
- Population Mitochondria Different-Phenotype (%) [8]: 10%
- Population Mitotic Cells (%) [8]: 60%
- Population Normal (%) [8]: 95%
- Population Pyknosed Nuclei (%) [8]: 13%
- Population Tubulin-Different-Phenotype (%) [8]: 70%
- Total Cell Count [8]: 179
- Population Apoptotic (%) [9]: 75%
- Population Fragmented Nuclei (%) [9]: 19%
- Population Healthy Nuclei (%) [9]: 71%
- Population Hoechst High Intensity Objects (%) [9]: 8%
- Population Membrane Permeable-Phenotype (%) [9]: 0%
- Population Mitochondria Different-Phenotype (%) [9]: 5%
- Population Mitotic Cells (%) [9]: 25%
- Population Normal (%) [9]: 91%
- Population Pyknosed Nuclei (%) [9]: 9%
- Population Tubulin-Different-Phenotype (%) [9]: 38%
- Total Cell Count [9]: 145
- Population Apoptotic (%) [10]: 42%
- Population Fragmented Nuclei (%) [10]: 30%
- Population Healthy Nuclei (%) [10]: 60%
- Population Hoechst High Intensity Objects (%) [10]: 3%
- Population Membrane Permeable-Phenotype (%) [10]: 1%
- Population Mitochondria Different-Phenotype (%) [10]: 8%
- Population Mitotic Cells (%) [10]: 57%
- Population Normal (%) [10]: 96%
- Population Tubulin-Different-Phenotype (%) [10]: 34%
- Total Cell Count [10]: 158
- Population Apoptotic (%) [11]: 79%
- Population Fragmented Nuclei (%) [11]: 30%
- Population Healthy Nuclei (%) [11]: 56%
- Population Hoechst High Intensity Objects (%) [11]: 7%
- Population Membrane Permeable-Phenotype (%) [11]: 0%
- Population Mitochondria Different-Phenotype (%) [11]: 25%
- Population Mitotic Cells (%) [11]: 20%
- Population Normal (%) [11]: 92%
- Population Pyknosed Nuclei (%) [11]: 13%
- Population Tubulin-Different-Phenotype (%) [11]: 74%
- Total Cell Count [11]: 195
- Population Apoptotic (%) [12]: 60%
- Population Fragmented Nuclei (%) [12]: 44%
- Population Healthy Nuclei (%) [12]: 50%
- Population Hoechst High Intensity Objects (%) [12]: 3%
- Population Membrane Permeable-Phenotype (%) [12]: 2%
- Population Mitochondria Different-Phenotype (%) [12]: 6%
- Population Mitotic Cells (%) [12]: 40%
- Population Normal (%) [12]: 96%
- Population Pyknosed Nuclei (%) [12]: 5%
- Population Tubulin-Different-Phenotype (%) [12]: 59%
